Measured values as given in ChEMBL document CHEMBL1926569, “Novel (E)-1-(4-methyl-2-(alkylamino)thiazol-5-yl)-3-arylprop-2-en-1-ones as potent antimicrobial agents” (2011).

What was measured:
[1] = test system: Penicillium ochrochloron; test: Antifungal activity against Penicillium ochrochloron ATCC 9112 after 72 hrs by serial dilution technique; format: functional; settings: ATCC 9112, 72 h
Procedure, shortened: (§1)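 Modified microdilution in 96-well plates. Fungi were kept on malt agar at 4 °C. Spores were washed off in sterile 0.85% saline with 0.1% Tween 80. Compounds were dissolved at 1 mg/ml in 5% DMSO with 0.1% Tween 80 and added to malt broth with inoculum. Plates were shaken at 160 rpm for 72 h at 28 °C. Duplicate, repeated three times.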

[2] = test system: Salmonella typhimurium; test: Antibacterial activity against Salmonella Typhimurium ATCC 13311 after 24 hrs by microdilution method; format: functional, Salmonella enterica subsp. enterica serovar Typhimurium; settings: Salmonella enterica, ATCC 13311, 24 h
Procedure, shortened: (§2)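 Broth microdilution in 96-well plates. Bacterial suspensions were adjusted in sterile saline to 1.0 × 10⁵ CFU/ml, prepared daily and kept at 4 °C. Compound was added to LB broth with 1.0 × 10⁴ CFU per well and shaken at 160 rpm for 24 h at […] (so in the source). MIC is the lowest concentration with no visible growth under a binocular microscope. OD655 was also read. Duplicate, repeated three times.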

[3] = test system: Aspergillus fumigatus; test: Ratio of ketoconazole to compound for Aspergillus fumigatus isolated from human; format: functional
[4] = test system: Aspergillus niger; test: Ratio of bifonazole to compound for Aspergillus niger ATCC 6275; format: functional
[5] = test system: Bacillus cereus; test: Antibacterial activity against clinical isolate of Bacillus cereus after 24 hrs by microdilution method; format: functional; procedure, shortened: as §2
[6] = test system: Pseudomonas aeruginosa; test: Antibacterial activity against Pseudomonas aeruginosa ATCC 27853 incubated for 24 hrs followed by serial sub-cultivation for 24 hrs by microdilution; format: functional; settings: ATCC 27853, 24 h
Procedure, shortened: (§3)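 MBC: after the 24 h LB broth microdilution (1.0 × 10⁴ CFU per well, 160 rpm), wells were serially sub-cultured into fresh broth plates and incubated a further 24 h. MBC is the lowest concentration with no visible growth, taken as 99.5% killing of the original inoculum. Duplicate, repeated three times.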

[7] = test system: Aspergillus fumigatus; test: Antifungal activity against Aspergillus fumigatus isolated from human incubated for 72 hrs followed by serial sub-cultivation for 72 hrs by serial dilution technique; format: functional
Procedure, shortened: (§4)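 MFC: material from 72 h malt broth microdilution wells was serially sub-cultured into fresh broth plates and incubated a further 72 h at 28 °C. Fungicidal concentration is taken from growth after sub-culture. Duplicate, repeated three times.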

[8] = test system: Talaromyces funiculosus; test: Antifungal activity against Penicillium funiculosum ATCC 36839 incubated for 72 hrs followed by serial sub-cultivation for 72 hrs by serial dilution technique; format: functional; settings: ATCC 36839, 72 h; procedure, shortened: as §4
[9] = test system: Candida albicans; test: Antifungal activity against Candida albicans isolated from human after 72 hrs by serial dilution technique; format: functional; procedure, shortened: as §1
[10] = test system: Aspergillus niger; test: Antifungal activity against Aspergillus niger ATCC 6275 incubated for 72 hrs followed by serial sub-cultivation for 72 hrs by serial dilution technique; format: functional; settings: ATCC 6275, 72 h; procedure, shortened: as §4
[11] = test system: Aspergillus ochraceus; test: Ratio of ketoconazole to compound for Aspergillus ochraceus ATCC 12066; format: functional
[12] = test system: Aspergillus ochraceus; test: Ratio of bifonazole to compound for Aspergillus ochraceus ATCC 12066; format: functional
[13] = test system: Aspergillus ochraceus; test: Antifungal activity against Aspergillus ochraceus ATCC 12066 incubated for 72 hrs followed by serial sub-cultivation for 72 hrs by serial dilution technique; format: functional; settings: ATCC 12066, 72 h; procedure, shortened: as §4
[14] = test system: Staphylococcus aureus; test: Antibacterial activity against Staphylococcus aureus ATCC 6538 incubated for 24 hrs followed by serial sub-cultivation for 24 hrs by microdilution method; format: functional; settings: ATCC 6538, 24 h; procedure, shortened: as §3
[15] = test system: Aspergillus flavus; test: Antifungal activity against Aspergillus flavus ATCC 9643 after 72 hrs by serial dilution technique; format: functional; settings: ATCC 9643, 72 h; procedure, shortened: as §1
[16] = test system: Staphylococcus aureus; test: Antibacterial activity against Staphylococcus aureus ATCC 6538 after 24 hrs by microdilution method; format: functional; settings: ATCC 6538, 24 h; procedure, shortened: as §2
[17] = test system: Candida albicans; test: Ratio of bifonazole to compound for Candida albicans isolated from human; format: functional
[18] = test system: Escherichia coli; test: Antibacterial activity against Escherichia coli ATCC 35210 incubated for 24 hrs followed by serial sub-cultivation for 24 hrs by microdilution; format: functional; settings: ATCC 35210, 24 h; procedure, shortened: as §3
[19] = test system: Micrococcus flavus; test: Antibacterial activity against Micrococcus flavus ATCC 10240 after 24 hrs by microdilution method; format: functional; settings: ATCC 10240, 24 h; procedure, shortened: as §2
[20] = test system: Listeria monocytogenes; test: Antibacterial activity against Listeria monocytogenes NCTC 7973 after 24 hrs by microdilution method; format: functional; settings: NCTC 7973, 24 h; procedure, shortened: as §2
[21] = test system: Penicillium ochrochloron; test: Ratio of ketoconazole to compound for Penicillium ochrochloron ATCC 9112; format: functional
[22] = test system: Trichoderma viride; test: Ratio of bifonazole to compound for Trichoderma viride IAM 5061; format: functional
[23] = test system: Candida albicans; test: Ratio of ketoconazole to compound for Candida albicans isolated from human; format: functional
[24] = test system: Aspergillus niger; test: Antifungal activity against Aspergillus niger ATCC 6275 after 72 hrs by serial dilution technique; format: functional; settings: ATCC 6275, 72 h; procedure, shortened: as §1
[25] = test system: Aspergillus flavus; test: Antifungal activity against Aspergillus flavus ATCC 9643 incubated for 72 hrs followed by serial sub-cultivation for 72 hrs by serial dilution technique; format: functional; settings: ATCC 9643, 72 h; procedure, shortened: as §4
[26] = test system: Micrococcus flavus; test: Antibacterial activity against Micrococcus flavus ATCC 10240 incubated for 24 hrs followed by serial sub-cultivation for 24 hrs by microdilution; format: functional; settings: ATCC 10240, 24 h; procedure, shortened: as §3
[27] = test system: Enterococcus faecalis; test: Antibacterial activity against Enterococcus faecalis isolated from human incubated for 24 hrs followed by serial sub-cultivation for 24 hrs by microdilution; format: functional; procedure, shortened: as §3
[28] = test system: Talaromyces funiculosus; test: Ratio of bifonazole to compound for Penicillium funiculosum ATCC 36839; format: functional
[29] = test system: Aspergillus ochraceus; test: Antifungal activity against Aspergillus ochraceus ATCC 12066 after 72 hrs by serial dilution technique; format: functional; settings: ATCC 12066, 72 h; procedure, shortened: as §1
[30] = test system: Penicillium ochrochloron; test: Ratio of bifonazole to compound for Penicillium ochrochloron ATCC 9112; format: functional
[31] = test system: Salmonella typhimurium; test: Antibacterial activity against Salmonella Typhimurium ATCC 13311 incubated for 24 hrs followed by serial sub-cultivation for 24 hrs by microdilution; format: functional, Salmonella enterica subsp. enterica serovar Typhimurium; settings: Salmonella enterica, ATCC 13311, 24 h; procedure, shortened: as §3
[32] = test system: Trichoderma viride; test: Antifungal activity against Trichoderma viride IAM 5061 after 72 hrs by serial dilution technique; format: functional; settings: IAM 5061, 72 h; procedure, shortened: as §1
[33] = test system: Penicillium ochrochloron; test: Antifungal activity against Penicillium ochrochloron ATCC 9112 incubated for 72 hrs followed by serial sub-cultivation for 72 hrs by serial dilution technique; format: functional; settings: ATCC 9112, 72 h; procedure, shortened: as §4
[34] = test system: Escherichia coli; test: Antibacterial activity against Escherichia coli ATCC 35210 after 24 hrs by microdilution method; format: functional; settings: ATCC 35210, 24 h; procedure, shortened: as §2
[35] = test system: Bacillus cereus; test: Antibacterial activity against clinical isolate of Bacillus cereus incubated for 24 hrs followed by serial sub-cultivation for 24 hrs by microdilution; format: functional; procedure, shortened: as §3
[36] = test system: Pseudomonas aeruginosa; test: Ratio of ampicillin MIC to compound MIC for Pseudomonas aeruginosa ATCC 27853; format: functional
[37] = test system: Listeria monocytogenes; test: Antibacterial activity against Listeria monocytogenes NCTC 7973 incubated for 24 hrs followed by serial sub-cultivation for 24 hrs by microdilution; format: functional; settings: NCTC 7973, 24 h; procedure, shortened: as §3
[38] = test system: Candida albicans; test: Antifungal activity against Candida albicans isolated from human incubated for 72 hrs followed by serial sub-cultivation for 72 hrs by serial dilution technique; format: functional; procedure, shortened: as §4
[39] = test system: Aspergillus ochraceus; test: Antifungal activity against Aspergillus ochraceus after 72 hrs by serial dilution technique
[40] = test system: Talaromyces funiculosus; test: Antifungal activity against Penicillium funiculosum ATCC 36839 after 72 hrs by serial dilution technique; format: functional; settings: ATCC 36839, 72 h; procedure, shortened: as §1
[41] = test system: Trichoderma viride; test: Antifungal activity against Trichoderma viride IAM 5061 incubated for 72 hrs followed by serial sub-cultivation for 72 hrs by serial dilution technique; format: functional; settings: IAM 5061, 72 h; procedure, shortened: as §4
[42] = test system: Pseudomonas aeruginosa; test: Antibacterial activity against Pseudomonas aeruginosa ATCC 27853 after 24 hrs by microdilution method; format: functional; settings: ATCC 27853, 24 h; procedure, shortened: as §2
[43] = test system: Enterococcus faecalis; test: Antibacterial activity against Enterococcus faecalis isolated from human after 24 hrs by microdilution method; format: functional; procedure, shortened: as §2

CCNc1nc(C)c(C(=O)/C=C/c2ccc(F)cc2)s1
51.7 µM: MIC [2] | MFC [10] | MIC [19] | MBC [31] | MIC [34] | MIC [39] | MIC [43]
68.9 µM: MIC [1] | MBC [6] | MFC [7] | MFC [8] | MBC [14] | MIC [15] | MIC [16] | MBC [18] | MBC [26] | MBC [27] | MIC [29] | MFC [38] | MFC [41] | MIC [42]
34.5 µM: MIC [9] | MIC [24] | MIC [32] | MIC [40]
86.2 µM: MIC [5] | MFC [13] | MIC [20] | MFC [25] | MFC [33] | MBC [35]
103 µM: MBC [37]
10: Ratio [3] | Ratio [4] | Ratio [11] | Ratio [12] | Ratio [17] | Ratio [21] | Ratio [22] | Ratio [23] | Ratio [28] | Ratio [30] | Ratio [36]
